Assay [1] relates to Tobacco mosaic virus. The experiment in a line: Antiviral activity against TMV assessed as viral inactivation effect at 500 mg/L. The assay is classed as functional. The essentials: (§1)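 TMV purified by Gooding's method. Protective, inactivating and curative effects tested on tobacco in vivo by Li's method at 500 mg/L. Ningnanmycin served as the reference control. Each experiment used three replicates and was run three times. Data were analysed by one-way ANOVA with LSD mean separation.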

For assay [2], the system named is Tobacco mosaic virus. The experiment in a line: Antiviral activity against TMV assessed as viral disease curative effect at 500 mg/L. In kind it is functional. The essentials:
as §1

The test system of assay [3] is Tobacco mosaic virus. The experiment in a line: Antiviral activity against TMV assessed as protection effect against viral infection at 500 mg/L. The assay is classed as functional, organism-based. The essentials:
as §1

The subject of assay [4] is Nicotiana tabacum. The experiment in a line: Increase in superoxide dismutase level in TMV-infected tobacco at 500 ug/mL after 7 days by Beauchamp's method. In kind it is functional. The essentials: (§2)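 Nicotiana tabacum inoculated with TMV was treated at 500 μg/mL, and leaves were sampled at 1, 3, 5 and 7 days. Leaves were homogenized on ice in 5 mM 2-mercaptoethanol–boric acid buffer, pH 8.8, then centrifuged. The supernatant was assayed for PAL (He), POD (Polle) or SOD (Beauchamp). Water and TMV-only treatments were the controls. Means ± SD, n = 3, one-way ANOVA.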

The test system of assay [5] is Nicotiana tabacum. The experiment in a line: Increase in PR-5 gene expression in TMV-infected tobacco leaf assessed as gene expression ratio on day 5 by RT-PCR. The assay is classed as functional. The essentials: (§3)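 Real-time PCR used gene-specific primers, with β-actin as the reference, and included a 40–95 °C melt curve. Expression ratio was calculated by ΔΔCT against a calibrator over days 1–7 after TMV inoculation. Mean ± SD, n = 4, triplicate sets.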

In assay [6] the test system is Nicotiana tabacum. The experiment in a line: Increase in PR-1a gene expression in TMV-infected tobacco leaf assessed as gene expression ratio on day 5 by RT-PCR. In kind it is functional. The essentials: as §3
Assay [7] has as its system Nicotiana tabacum. The experiment in a line: Increase in peroxidase enzyme level in TMV-infected tobacco at 500 ug/mL after 7 days by Polle's method. The assay is classed as functional. The essentials:
as §2

The subject of assay [8] is Nicotiana tabacum. Nature of the assay: Increase in superoxide dismutase level in TMV-infected tobacco at 500 ug/mL after 1 day by Beauchamp's method. In kind it is functional, organism-based. The essentials:
as §2

Assay [9] deals with Nicotiana tabacum. The experiment in a line: […] in phenylalanine ammonia lyase level in TMV-infected tobacco at 500 ug/mL up to 7 days by He's method. In kind it is functional, organism-based. The essentials: as §2
Assay [10] deals with Nicotiana tabacum. The experiment in a line: Increase in peroxidase enzyme level in TMV-infected tobacco at 500 ug/mL after 1 day by Polle's method. In kind it is functional, organism-based. The essentials:
as §2

Active and inactive are the calls of the source. No cut-off for these calls is given here.

For the molecule `C/C=C/C=C/C(=O)O/N=C/C1C(C)=NN(c2ccc(Cl)cc2)C1Sc1ccc(F)cc1` (stereo not given), the Activity with Tobacco mosaic virus [1] is listed as 82.9%; with Tobacco mosaic virus [2] it was 60%; in the assay with Tobacco mosaic virus [3], 28.3%.

As to `CC1=NN(c2ccccc2)C(Sc2ccc(F)cc2)C1/C=N/OC(=O)c1ccccc1` (stereo not given), the values for the Activity with Tobacco mosaic virus [1], with Tobacco mosaic virus [2] and in the assay on Tobacco mosaic virus [3] were 55%, 34.9% and 28.8%, respectively.

`CC1=NN(c2ccc(C)cc2)C(Sc2ccc(F)cc2)C1/C=N/OC(=O)c1ccccc1` (stereo not given): the Activity is on record as 69.2% with Tobacco mosaic virus [1], 50% in the assay with Tobacco mosaic virus [2] and 48.4% with Tobacco mosaic virus [3].

With `CCCCCC(=O)O/N=C/C1C(C)=NN(c2ccccc2)C1Sc1ccc(F)cc1` (stereo not given), the Activity in the assay on Tobacco mosaic virus [1] stood at 67.8%; in the assay on Tobacco mosaic virus [2] it was 40.2%; with Tobacco mosaic virus [3], 28.9%.

For `CCCCCC(=O)O/N=C/C1C(C)=NN(c2ccc(Cl)cc2)C1Sc1ccc(F)cc1` (stereo not given), the Activity in the assay on Nicotiana tabacum [4] is given as 40 EU/mg; in the assay on Nicotiana tabacum [7], 40 EU/mg; in the assay with Tobacco mosaic virus [1] it was 85.6%; in the assay with Tobacco mosaic virus [2], 62%; in the assay on Tobacco mosaic virus [3], 31%. In addition, the result in the assay on Nicotiana tabacum [5] was inactive. The Ratio with Nicotiana tabacum [6] was found to be 26.6. In addition, the outcome with Nicotiana tabacum [8], in the assay with Nicotiana tabacum [9] and with Nicotiana tabacum [10] was Active.

`CC1=NN(c2ccc(Cl)cc2)C(Sc2ccc(F)cc2)C1/C=N/OC(=O)c1ccccc1` (stereo not given): the Activity with Tobacco mosaic virus [1] came to 63.8%; in the assay on Tobacco mosaic virus [2], 47.7%; in the assay on Tobacco mosaic virus [3], 35%.

Take `CCCC(=O)O/N=C/C1C(C)=NN(c2ccccc2)C1Sc1ccc(F)cc1` (stereo not given): the Activity was 79.9% with Tobacco mosaic virus [1], 34% with Tobacco mosaic virus [2] and 25.9% with Tobacco mosaic virus [3].

Take `COc1ccc(SC2C(/C=N/OC(=O)c3ccccc3)C(C)=NN2c2ccc(Cl)cc2)cc1` (stereo not given): the Activity turned out to be 56.8% with Tobacco mosaic virus [1], 35% in the assay with Tobacco mosaic virus [2] and 27.6% in the assay on Tobacco mosaic virus [3].

Turning to `C/C=C/C=C/C(=O)O/N=C/C1C(C)=NN(c2ccc(C)cc2)C1Sc1ccc(F)cc1` (stereo not given), the Activity is on record as 80.2% in the assay on Tobacco mosaic virus [1], 46.4% with Tobacco mosaic virus [2] and 26% with Tobacco mosaic virus [3].

In the case of `C/C=C/C=C/C(=O)O/N=C/C1C(C)=NN(c2ccc(Cl)cc2)C1Sc1ccc(C)cc1` (stereo not given), the Activity came to 68.9% in the assay on Tobacco mosaic virus [1], 38.9% in the assay on Tobacco mosaic virus [2] and 50% in the assay on Tobacco mosaic virus [3].

Regarding `CC(=O)O/N=C/C1C(C)=NN(c2ccccc2)C1Sc1ccc(F)cc1` (stereo not given), the Activity was 81.4% in the assay with Tobacco mosaic virus [1], 40.4% with Tobacco mosaic virus [2] and 36.7% with Tobacco mosaic virus [3].

For `CCCCCC(=O)O/N=C/C1C(C)=NN(c2ccc(C)cc2)C1Sc1ccc(F)cc1` (stereo not given), the values for the Activity with Tobacco mosaic virus [1], in the assay with Tobacco mosaic virus [2] and in the assay on Tobacco mosaic virus [3] were 61.5%, 30% and 40.9%, respectively.

On to `CNCC(=O)N[C@@H](CO)C(=O)N[C@H]1[C@H](O)[C@@H](O)[C@H](n2ccc(N)nc2=O)O[C@@H]1C(N)=O` [NINGNANMYCIN], for which the Ratio in the assay with Nicotiana tabacum [5] was found to be 17.9; in the assay with Nicotiana tabacum [6] it was 13.8. Further, the Activity in the assay on Tobacco mosaic virus [1] is listed as 97%; in the assay with Tobacco mosaic virus [2], 56%.

With `CC1=NN(c2cccc(Cl)c2)C(Sc2ccc(F)cc2)C1/C=N/OC(=O)c1ccccc1` (stereo not given), the Activity in the assay with Tobacco mosaic virus [1] came out at 55%; in the assay on Tobacco mosaic virus [2], 30.2%; with Tobacco mosaic virus [3], 41%.

The record behind these values is ChEMBL document CHEMBL1142547, “Synthesis and antiviral activity of novel pyrazole derivatives containing oxime esters group” (Bioorg Med Chem, 2008).
